Where a name gives a salt, the structure may show the parent alone. Calls of active or inactive are those of the source. No cut-off for these calls is given here.
Experiments:
[1] = tested on: A549; experiment: Growth inhibition of human A549 cells after 72 hrs by SRB assay; type: functional; details: A549, 72 h
Method in brief: (§1)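 Cell lines kept in RPMI with 10% FCS, 2 mM L-glutamine, penicillin/streptomycin at 37 °C, 5% CO2. Exposure 72 h to 10 concentrations from 10 to 0.0026 μg/mL. Cells fixed in 1% glutaraldehyde, stained with 0.4% SRB for 30 min, dye extracted in 10 mM Trizma base, absorbance read at 490 nm. GI50 from triplicate dose-response cultures by NCI algorithm; mean ± SD of three independent experiments.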

[2] = tested on: A549; experiment: Antimitotic activity in human A549 cells assessed as induction of microtubule depolymerization at 0.05 to 100 uM after 20 hrs by Hoechst 33342 staining-based fluorescence microscopy; type: functional, cell-based
Method in brief: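 A-549 lung carcinoma cells plated at 150 000 cells/ml on coverslips, cultured overnight, then exposed to ligands or DMSO vehicle (residual DMSO <0.5%). Cells permeabilised with Triton X100, fixed in 3.7% formaldehyde, stained with DM1A anti-α-tubulin and FITC secondary, chromatin stained with 1 μg/mL Hoechst 33342. Examined by epifluorescence microscopy. Methods state 24 h exposure; legend states 20 h.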

[3] = tested on: A549; experiment: Cell cycle arrest in human A549 cells assessed as accumulation at G2/M phase at 0.001 to 100 uM after 20 hrs by propidium iodide staining-based flow cytometry; type: functional
Method in brief: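 A-549 cells (180 000 per mL) incubated 20 h with ligands from 1 nM to 100 μM, with untreated and DMSO vehicle controls. Cells fixed in 70% ethanol, RNase-treated and stained with propidium iodide. DNA content read by flow cytometry to give percent of cells in each cycle phase. Lowest concentration giving G2/M arrest recorded.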

[4] = tested on: HT-29; experiment: Growth inhibition of human HT-29 cells after 72 hrs by SRB assay; type: functional; details: HT-29, 72 h; method in brief: as §1
[5] = tested on: SK-BR-3; experiment: Growth inhibition of human SKBR3 cells after 72 hrs by SRB assay; type: functional; details: SK-BR-3, 72 h; method in brief: as §1
[6] = species on record: Bos taurus; experiment: Inhibition of bovine brain tubulin polymerization at 1 uM after 30 mins by spectrophotometric analysis
[7] = species on record: Bos taurus; experiment: Displacement of MTC from bovine brain tubulin colchicine binding site at 20 uM by fluorometric assay
Method in brief: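 Calf brain tubulin 10 μM with 10 μM MTC in 10 mM sodium phosphate, 0.1 mM GTP, pH 7.0, with 20 μM ligand. Excitation at 350 nm. Fluorescence emission spectra recorded and the decrease relative to tubulin-bound MTC taken as displacement from the colchicine site.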

Row | Compound | GI50 [1] | Activity [2] | Activity [3] | GI50 [4] | GI50 [5] | inhibition [6] | Activity [7]
1 | COc1cc([C@@H]2c3cc4c(cc3[C@](O)([C@](O)(c3ccccc3)C(C)C)[C@H]3COC(=O)[C@H]23)OCO4)cc(OC)c1OC | 139 nM | Active | >70% | 159 nM | 148 nM |  | 
2 | COc1cc([C@@H]2c3cc4c(cc3C(=C(C)C)[C@H]3COC(=O)[C@@H]23)OCO4)cc(OC)c1OC | 6440 nM |  |  | 8280 nM | 3780 nM |  | 
3 | COc1cc([C@@H]2c3cc4c(cc3[C@](O)(C3(O)CCCCC3)[C@H]3COC(=O)[C@H]23)OCO4)cc(OC)c1OC | 90.8 nM | Active | >70% | 97.5 nM | 64.9 nM |  | 
4 | COc1cc([C@@H]2c3cc4c(cc3[C@@]3(OC(C)(C)O[C@H]3C)[C@H]3COC(=O)[C@H]23)OCO4)cc(OC)c1OC | 6020 nM |  |  | 6560 nM | 6140 nM |  | 
5 | COc1cc([C@@H]2c3cc4c(cc3[C@](O)([C@](C)(O)C(C)C)[C@H]3COC(=O)[C@H]23)OCO4)cc(OC)c1OC | 254 nM |  |  | 204 nM | 181 nM |  | 
6 | COc1cc([C@@H]2c3cc4c(cc3[C@@](O)(C3(O)C5CCCC3CCC5)[C@H]3COC(=O)[C@H]23)OCO4)cc(OC)c1OC (stereo not given in full) | 5680 nM | Active | >70% | 6420 nM | 6720 nM | 12% | 15%
7 | COc1cc([C@@H]2c3cc4c(cc3[C@](O)(C3(O)CCCC3)[C@H]3COC(=O)[C@H]23)OCO4)cc(OC)c1OC | 444 nM | Active | >70% | 451 nM | 439 nM |  | 
8 | COc1cc([C@@H]2c3cc4c(cc3[C@@](O)(C3(O)CCCCC3)[C@H]3COC(=O)[C@H]23)OCO4)cc(OC)c1OC | 547 nM |  |  | 859 nM | 610 nM |  | 
9 | COc1cc([C@@H]2c3cc4c(cc3/C(=C(/C)C(C)C)[C@H]3COC(=O)[C@@H]23)OCO4)cc(OC)c1OC | 7700 nM |  |  | 10200 nM | 4530 nM |  | 
10 | COc1cc([C@@H]2c3cc4c(cc3[C@@H](O)[C@H]3COC(=O)[C@H]23)OCO4)cc(OC)c1OC [EPIPODOPHYLLOTOXIN] | 60 nM |  |  | 60 nM |  |  | 
11 | COc1cc([C@@H]2c3cc4c(cc3[C@](O)(C3(O)C5CCCC3CCC5)[C@H]3COC(=O)[C@H]23)OCO4)cc(OC)c1OC (stereo not given in full) | 6.39 nM | Active | >70% | 5.14 nM | 7.39 nM | 45.1% | 
12 | COc1cc([C@@H]2c3cc4c(cc3[C@@](O)(C(C)(C)O)[C@H]3COC(=O)[C@H]23)OCO4)cc(OC)c1OC | 1480 nM |  |  | 659 nM | 511 nM |  | 
13 | C=C1c2cc3c(cc2[C@@H](c2cc(OC)c(OC)c(OC)c2)[C@@H]2C(=O)OC[C@H]12)OCO3 | 28.1 nM |  |  | 78.1 nM | 66.8 nM |  | 
14 | CCC[C@@H](O)[C@@]1(O)c2cc3c(cc2[C@@H](c2cc(OC)c(OC)c(OC)c2)[C@H]2C(=O)OC[C@@H]21)OCO3 | 279 nM |  |  | 404 nM | 288 nM |  | 
15 | COc1cc([C@@H]2c3cc4c(cc3[C@](O)([C@H](O)C3CC=CCC3)[C@H]3COC(=O)[C@H]23)OCO4)cc(OC)c1OC (stereo not given in full) | 2030 nM |  |  | 2510 nM | 2430 nM |  | 
16 | COc1cc([C@@H]2c3cc4c(cc3/C(=C(\c3ccccc3)C(C)C)[C@H]3COC(=O)[C@@H]23)OCO4)cc(OC)c1OC | 6210 nM |  |  | 11400 nM | 14300 nM |  | 

Row | Compound | GI50 [1] | Activity [2] | Activity [3] | GI50 [4] | GI50 [5] | inhibition [6] | Activity [7]
17 | COc1cc([C@@H]2c3cc4c(cc3[C@H](C(C)C)[C@H]3COC(=O)[C@@H]23)OCO4)cc(OC)c1OC | 79.5 nM | Active | >70% | 83.1 nM | 84.1 nM | 84.5% | 35%
18 | COc1cc([C@@H]2c3cc4c(cc3[C@@](O)(C(O)(c3ccccc3)c3ccccc3)[C@H]3COC(=O)[C@H]23)OCO4)cc(OC)c1OC | 874 nM |  |  | 528 nM | 524 nM |  | 
19 | COc1cc([C@@H]2c3cc4c(cc3[C@](O)(C(O)(c3ccccc3)c3ccccc3)[C@H]3COC(=O)[C@H]23)OCO4)cc(OC)c1OC | 376 nM |  |  | 281 nM | 313 nM |  | 
20 | COc1cc([C@@H]2c3cc4c(cc3[C@](O)(C3(O)CCOCC3)[C@H]3COC(=O)[C@@H]23)OCO4)cc(OC)c1OC | 29 nM | Active | >70% | 26.8 nM | 25.9 nM | 21.1% | 
21 | COc1cc([C@@H]2c3cc4c(cc3[C@](O)(C3(O)CCSCC3)[C@H]3COC(=O)[C@@H]23)OCO4)cc(OC)c1OC | 3320 nM |  |  | 2620 nM | 1780 nM |  | 
22 | COc1cc([C@@H]2c3cc4c(cc3[C@@](O)(C3(O)CCOCC3)[C@H]3COC(=O)[C@@H]23)OCO4)cc(OC)c1OC | 8920 nM | Active | >70% | 15400 nM | 8010 nM | 2.8% | 
23 | COc1cc([C@@H]2c3cc4c(cc3[C@](O)(C3(O)CCC3)[C@H]3COC(=O)[C@H]23)OCO4)cc(OC)c1OC | 191 nM | Active | >70% | 198 nM | 219 nM |  | 
24 | COc1cc([C@@H]2c3cc4c(cc3[C@](O)([C@@](C)(O)C(C)C)[C@H]3COC(=O)[C@H]23)OCO4)cc(OC)c1OC | 1150 nM |  |  | 1730 nM | 1030 nM |  | 
25 | COc1cc([C@@H]2c3cc4c(cc3[C@@](O)(C3(O)CCCC3)[C@H]3COC(=O)[C@H]23)OCO4)cc(OC)c1OC | 1690 nM |  |  | 2720 nM | 2420 nM |  | 
26 | COc1cc([C@@H]2c3cc4c(cc3[C@](O)(C3(O)CCCCC3)[C@H]3COC(=O)[C@@H]23)OCO4)cc(OC)c1OC | 3620 nM |  |  | 2900 nM | 1250 nM |  | 
27 | COc1ccc([C@@](C)(O)[C@@]2(O)c3cc4c(cc3[C@@H](c3cc(OC)c(OC)c(OC)c3)[C@H]3C(=O)OC[C@@H]32)OCO4)cc1OC | 2620 nM |  |  | 4750 nM | 4990 nM |  | 
28 | COc1cc([C@@H]2c3cc4c(cc3[C@@]3(OC(C)(C)O[C@@H]3C)[C@H]3COC(=O)[C@H]23)OCO4)cc(OC)c1OC | 6220 nM |  |  | 5230 nM | 5870 nM |  | 
29 | COc1cccc2c1C(=O)c1c(O)c3c(c(O)c1C2=O)C[C@@](O)(C(=O)CO)C[C@@H]3O[C@H]1C[C@H](N)[C@H](O)[C@H](C)O1 [DOXORUBICIN HYDROCHLORIDE] | 60.3 nM |  |  | 153 nM | 65.5 nM |  | 
30 | COc1cc([C@@H]2c3cc4c(cc3[C@H](O)[C@H]3COC(=O)[C@H]23)OCO4)cc(OC)c1OC [PODOFILOX] | 12 nM | Active | >70% | 12 nM |  | 7% | 25%
31 | COc1cc([C@@H]2c3cc4c(cc3[C@](O)(C(C)(C)O)[C@H]3COC(=O)[C@H]23)OCO4)cc(OC)c1OC | 577 nM |  |  | 598 nM | 457 nM |  | 

From ChEMBL document CHEMBL2163197, “Synthesis and antimitotic and tubulin interaction profiles of novel pinacol derivatives of podophyllotoxins” (2012)
